Active and inactive are the calls of the source. The rule behind the calls is not given here.
Tests used:
[1] = tested on: Mast cell; test: Induction of Wistar rat peritoneal mast cell degradation assessed as concanavalin A-induced histamine release after 15 mins fluorometric assay; type: functional, cell-based; conditions: 0.25 h
How it was run: (§1)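 Peritoneal mast cells at 5 × 10^4/mL in HEPES-buffered Tyrode stimulated with analogue plus 100 μg/mL concanavalin A for 15 min at 37 C. Supernatant histamine measured fluorometrically and expressed as percent of total cell histamine. Means ± SE of three independent experiments.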

[2] = tested on: Mast cell; test: Induction of C57BL/6 mouse peritoneal mast cell degradation assessed as concanavalin A-induced histamine release at 0.01 to 10 uM after 15 mins fluorometric assay; type: functional, cell-based
How it was run: (§2)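 Peritoneal mast cells at 5 × 10^4/mL in HEPES-buffered Tyrode stimulated with analogue plus 10 μg/mL concanavalin A for 15 min at 37 C. Supernatant histamine measured fluorometrically and expressed as percent of total cell histamine. Means ± SE of three independent experiments.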

[3] = tested on: Mast cell; test: Induction of Wistar rat peritoneal mast cell degradation assessed as concanavalin A-induced histamine release at 0.01 to 10 uM after 15 mins fluorometric assay; type: functional, cell-based; how it was run: as §1
[4] = Cytotoxicity against concanavalin A-stimulated Wistar rat peritoneal mast cells assessed as LDH release at 50 uM; type: cell-based
[5] = tested on: Mast cell; test: Induction of C57BL/6 mouse peritoneal mast cell degradation assessed as concanavalin A-induced histamine release after 15 mins fluorometric assay; type: functional, cell-based; conditions: C57BL/6, Mast cell, 0.25 h; how it was run: as §2

CCCCCCCCCCCCCCCCCC(=O)OCCCCCOP(=O)(O)OC[C@H](N)C(=O)O
EC50 [1]: > 10 µM | Activity [2]: inactive | Activity [3]: inactive

CCCCCCCCCCCCCCCC(=O)OCCCOP(=O)(O)O[C@H](C)[C@H](N)C(=O)O
EC50 [1]: 0.06 µM | Activity [2]: Active | Activity [3]: Active

CCCCCCCCCCCCCCCCCC(=O)O[C@H](C)COP(=O)(O)OC[C@H](N)C(=O)O
EC50 [1]: > 10 µM

CCCCCCCCCCCCCCCCCC(=O)OCCCCOP(=O)(O)OC[C@H](N)C(=O)O
EC50 [1]: 5 µM | Activity [2]: inactive | Activity [3]: inactive

CCCCCCCCCCCCCCCCCC(=O)OC[C@@H](O)COP(=O)(O)OC[C@H](NC)C(=O)O
EC50 [1]: > 10 µM | Activity [2]: inactive | Activity [3]: inactive

CCCCCCCCCCCCCCCCCC(=O)N(C)C[C@@H](O)COP(=O)(O)OC[C@H](N)C(=O)O
EC50 [1]: 10 µM | Activity [2]: inactive | Activity [3]: inactive

CCCCCCCCCCCCCCCCCC(=O)OCCOP(=O)(O)OC[C@H](N)C(=O)O
EC50 [1]: > 10 µM | Activity [2]: inactive | Activity [3]: inactive

CCCCCCCCCCCCCCCCCC(=O)OC[C@@H](O)COP(=O)(O)OC[C@H](N)C(=O)OC
EC50 [1]: > 10 µM | Activity [2]: inactive | Activity [3]: inactive

CCCCCCCCCCCC(=O)OC[C@@H](O)COP(=O)([O-])OCC[N+](C)(C)C [LYSOPHOSPHATIDYLCHOLINE]
Activity [4]: Toxic

CCCCCCCCCCCCCCCCCC(=O)OC[C@H](O)COP(=O)(O)OC[C@H](N)C(=O)O
EC50 [1]: 1 µM | EC50 [5]: 0.07 µM

CCCCCCCCCCCCCCCCCC(=O)OC[C@H](COP(=O)(O)OC[C@H](N)C(=O)O)OC
EC50 [1]: 2 µM

CCCCCCCCCCCCCCCCCC(=O)NC[C@@H](O)COP(=O)(O)OC[C@H](N)C(=O)O
EC50 [1]: 5 µM | Activity [2]: inactive | Activity [3]: inactive

From ChEMBL document CHEMBL1156051, “Synthesis and evaluation of lysophosphatidylserine analogues as inducers of mast cell degranulation. Potent activities of lysophosphatidylthreonine and its 2-deoxy derivative” (J Med Chem, 2009)
